Screening results: PubChem, Sanford-Burnham Center for Chemical Genomics
MPTP inh = blocks calcium-induced mitochondrial swelling; isolated mouse mitochondria, Ca2+ swelling absorbance, 30 min; inhibition, % at 10 µM; 1.4% of 360,000 active;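 active = inhibition of 50% or more, scaled per plate between neutral and stimulator controls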
ATG4B inhibitor = inhibitors of human ATG4B cysteine protease | ATG4B cleavage of LC3-PLA2, NBD-HPC fluorescence, 1 h | inhibition, % at 8.33 µM | 0.51% of 340,000 active | AID 504462; in the data active = inhibition above about 40%
Target sequence (Q9Y4P1 whole entry, looked up): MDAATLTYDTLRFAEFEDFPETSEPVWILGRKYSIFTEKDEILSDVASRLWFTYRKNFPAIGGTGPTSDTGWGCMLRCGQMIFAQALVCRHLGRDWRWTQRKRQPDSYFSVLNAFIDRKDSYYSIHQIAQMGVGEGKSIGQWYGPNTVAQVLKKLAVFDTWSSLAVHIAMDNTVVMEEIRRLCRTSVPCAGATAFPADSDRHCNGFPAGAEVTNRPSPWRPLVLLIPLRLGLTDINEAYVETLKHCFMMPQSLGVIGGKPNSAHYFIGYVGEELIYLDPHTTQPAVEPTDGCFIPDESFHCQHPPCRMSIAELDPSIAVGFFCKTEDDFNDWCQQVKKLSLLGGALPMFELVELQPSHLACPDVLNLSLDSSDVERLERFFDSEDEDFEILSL
MT1-MMP act inh = MT1-MMP (human) activation inhibition | P50281 | HT1080 RFP-PRO-GFP cells, GFP/RFP ratio fluorescence, overnight; percent of plate control window, DMSO zero | GFP/RFP ratio change, % at 20 µM | 0.061% of 360,000 active;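 active = GFP/RFP ratio change of at least 30% with cell ATP level not reduced by more than half and red fluorescence within 50% of control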
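Test system: HT1080 cells expressing an RFP-PRO-GFP fluorescent reporter construct / Compound dosing: single-point 20 µM compound, 1% DMSO / Schedule: cells overnight before dosing, compound overnight, 37 °C, 5% CO2 / Evaluation: GFP/RFP fluorescence ratio / Control set: DMSO and RFP-L50D-GFP cell wells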
SKN-1 block = inhibitors of C. elegans SKN-1 | C. elegans VP596 Pgst-4::GFP/RFP ratio, acrylamide-induced, 24 h | inhibition, % at 21.8 µM | 0.49% of 360,000 active | AID 624304;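 active = interference check ratio from 0.5 to 1.5 plus GFP to RFP signal ratio inhibition reaching or exceeding a fixed threshold, cut at about 30% in these data, passing the limit was not always enough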
Rh123 counter = mitochondrial membrane potential, counter-screen | shares compounds with MPTP inh | isolated mitochondria, Rhodamine 123 fluorescence | inhibition, % at 10 µM | 78% of 5,000 active; in the data active = inhibition above about 22%
MPTP swell DR = MPTP inhibition, dose response swelling confirmation; 58% of 780 active; isolated mitochondria swelling, absorbance; shares compounds with MPTP inh; IC50, µM; in the data active = IC50 below about 20 µM
MPTP cs DR = MPTP inhibitor counter-screen activity, dose response; shares compounds with MPTP inh; AID 651564; IC50, µM; 49% of 780 active; isolated mitochondria counterscreen, fluorescence read-out; in the data active = IC50 below about 80 µM
Numbers stand for hits; i = inactive; nt = not tested or not shown. The list is not random: actives were taken first. Their share in the collection is about 2.3%.

SMILES	MPTP inh	ATG4B inhibitor	MT1-MMP act inh	SKN-1 block	Rh123 counter	others
CCCNC(=S)Nc1ccccc1	i	i	i	i	nt
N#C/C(=C\c1ccncc1)C(N)=O	i	i	i	i	nt
COc1ccc(N(CC(=O)NC2CCCCCC2)S(=O)(=O)c2ccccc2)cc1Cl	i	i	i	i	nt
COc1ccc(Cl)cc1NC(=O)CCN1C(=O)C2C3C=CC(C4CC34)C2C1=O (stereo unspecified)	i	i	i	i	nt
NC(=O)c1ccccc1N/C=C/C(=O)c1cccs1	i	i	i	i	nt
Cc1cc([N+](=O)[O-])ccc1NC(=O)Nc1ccccc1F	93	i	i	i	92
CCN(CC)C(=O)c1oc2ccc(S(=O)(=O)N3CC(C)CC(C)C3)cc2c1C (stereo unspecified)	51	i	i	i	75
CC1=NN(c2ccccc2)C(=O)/C1=C\C=C\c1ccccc1	i	i	i	i	nt
N#C/C(=N\Nc1ccc(S(=O)(=O)N2CCc3ccccc32)cc1)C(N)=S	99.2	i	i	i	67.3
CC(=O)Nc1cccc(C(=O)OC(C)C(=O)N2CCc3ccccc32)c1 (stereo unspecified)	i	i	i	i	nt
CCN(CC)S(=O)(=O)c1cccc(NC(=O)CSc2nc3ccccc3[nH]2)c1	65.2	i	i	i	33.3
COc1ccccc1C(NC(=O)C1CCN(CCOc2ccc(Cl)cc2Cl)CC1)c1ccccn1 (stereo unspecified)	i	nt	i	i	nt
COc1ccc(Cl)cc1NC(=O)CN1C(=O)CC(C)S(=O)(=O)c2ccccc21 (stereo unspecified)	i	i	i	i	nt
Cc1ccc(-c2nc3cccnc3o2)cc1NC(=O)COc1ccc(C(C)(C)C)cc1	85.2	i	i	43.0	22.8
Cc1ccc(NS(=O)(=O)c2ccc(Cl)s2)nc1	i	i	i	i	nt
CCN(CC)S(=O)(=O)c1cc([N+](=O)[O-])ccc1NNC(=O)Nc1ccc(Cl)c(Cl)c1	102	i	i	i	76
O=C(Nc1nc(-c2ccc(Cl)s2)cs1)c1ccncc1	62	i	i	i	63
CN1CCCN(C(c2ccccc2)c2ccc(Cl)cc2)CC1 (stereo unspecified)	99	i	i	i	i
Cc1cccc(NC(=O)c2ccc(F)c(S(=O)(=O)NCc3ccco3)c2)c1	i	i	i	i	nt
CCn1c(C)cc(C(=O)COC(=O)CNC(=O)c2ccco2)c1C	i	nt	i	i	nt
CC(C)(C)c1ccc(CNc2ccc([N+](=O)[O-])cn2)cc1	56	i	i	i	75
Fc1ccc(Nc2nnc(C(F)(F)F)s2)cc1Cl	75	i	i	i	86
CC1CCCN(c2nc(N(C)c3ccccc3)nc(N)c2[N+](=O)[O-])C1 (stereo unspecified)	i	i	i	i	nt
COC(=O)NC(NC(=S)Nc1ccc([N+](=O)[O-])cc1)C(Cl)(Cl)Cl (stereo unspecified)	93	i	i	i	80
Cc1nc(N2CCN(S(=O)(=O)c3ccccc3C#N)CC2)c2c(-c3ccccc3)csc2n1	i	i	i	i	nt
SMILES	MPTP inh	ATG4B inhibitor	MT1-MMP act inh	SKN-1 block	Rh123 counter	others
CN(Cc1ccc(Cl)cc1)C(C(=O)NC1CCCCC1)c1ccnc2ccccc12 (stereo unspecified)	i	nt	i	i	nt
c1ccc(COc2ccc(OCCCCN3CCCCC3)cc2)cc1	74	i	i	i	i	MPTP swell DR=6.7;MPTP cs DR=19
CCOc1ccc(CCN2C(=S)N([C@@H](CC(C)C)CN3CCC[C@@H]3CN3C(=S)NC[C@@H]3Cc3ccccc3)C[C@@H]2Cc2ccc(O)cc2)cc1	i	nt	i	i	nt
CCN(CC)C(=O)[C@H]1CC(CC(=O)NCc2cccc(C(F)(F)F)c2)C(=O)N2CCc3c([nH]c4ccccc34)[C@]12C (stereo partly specified)	61	i	i	i	i	MPTP swell DR=i;MPTP cs DR=63
N#Cc1cnc2sc3ccccc3n2c1=N	72	i	i	i	81
Cc1cc(C)c(NC(=O)/C(C#N)=C/c2ccc(OCc3ccc(F)cc3)cc2)c(C)c1	85.3	i	i	i	22.0
CCCN(CC(=O)Nc1ccc(F)c(F)c1F)C(=O)Cc1ccc(S(=O)(=O)N2CCOCC2)s1	i	i	i	i	nt
O=C(NCC(c1cccs1)N1CCOCC1)c1ccccc1NS(=O)(=O)c1ccc(Cl)c([N+](=O)[O-])c1 (stereo unspecified)	80	i	i	i	77
Cc1ccc(NC(=O)/C(=C/c2cccc([N+](=O)[O-])c2)NC(=O)C2CCCCC2)cc1	i	i	i	i	nt
O=C(Nc1ccc(Cl)c(Cl)c1)Nc1ccccc1O	98	i	i	i	64
COc1ccc([N+](=O)[O-])cc1NC(=S)NC(NC(=O)C(c1ccccc1)c1ccccc1)C(Cl)(Cl)Cl (stereo unspecified)	95	i	i	i	64
CCN(C(=O)COC(=O)/C=C/c1cccc(Br)c1)C1CCS(=O)(=O)C1 (stereo unspecified)	i	i	i	i	nt
CCOc1ccc(-n2c(SCC(=O)Nc3ccc(OC)cc3)nc3c(c2=O)SCC3)cc1	i	i	i	i	nt
Fc1ccc(CNC(=S)Nc2ccc(OC(F)F)cc2)cc1	76	i	i	i	96
OC1CC2CCC(C1)N2CCCN1c2ccccc2Sc2ccc(Cl)cc21 (stereo unspecified)	76	i	i	i	i	MPTP swell DR=4;MPTP cs DR=74
N#Cc1ccc(NC(=O)Nc2ccc(Cl)cc2)cc1	105	i	i	i	89
CN(C)CCCN(C(=O)c1ccc(S(=O)(=O)N(C)Cc2ccccc2)cc1)c1nc2c(F)cccc2s1	i	i	i	i	nt
c1ccc(CCC2CCCCN2Cc2nc(-c3ccc4c(c3)OCO4)no2)nc1 (stereo unspecified)	i	i	i	i	nt
Nc1nc(SCC(=O)Nc2ccc(OCc3ccccc3)cc2)n[nH]1	i	i	i	i	nt
COC(=O)c1cn[nH]c1NC(=S)Nc1ccc(Cl)c(Cl)c1	99	i	i	i	81
Cc1cccc(Oc2cc(NC(=O)c3ccccc3)cc([N+](=O)[O-])c2)c1	68	i	i	i	81
O=C(c1ccccc1)c1ccc(OCCCN2CCCC2)cc1	i	i	i	i	nt
O=C(c1ccc(F)cc1)N1CCCCC(S(=O)(=O)c2ccccc2)C1=O (stereo unspecified)	i	i	i	i	nt
COc1ccccc1N=Cc1c(C)c(C#N)c2[nH]c3ccccc3n2c1=O	i	i	i	i	nt
COc1ccccc1/C=C1\SC(=S)N(CCC(=O)NCCc2ccc(O)cc2)C1=O	i	i	i	i	nt
O=C(Nc1ccc(Cl)c(Cl)c1)Nc1ccc(Br)cc1F	100	i	i	i	74
CCN(Cc1ccccc1)S(=O)(=O)c1ccc(C(=O)N(CCCN(C)C)c2nc3cc(OC)ccc3s2)cc1	65	i	i	i	i	MPTP swell DR=i;MPTP cs DR=30
CCC(=O)c1ccc(OCC(=O)N2CCN(c3ncccn3)CC2)cc1	i	i	i	i	nt
COC(=O)NC(NC(=S)Nc1ccccc1OC)C(Cl)(Cl)Cl (stereo unspecified)	i	i	i	i	nt
NS(=O)(=O)c1ccc(NC(=O)c2ccc(S(=O)(=O)N3CCc4ccccc43)cc2)cc1	i	i	i	i	nt
